Measured values from ChEMBL document CHEMBL1157145, “Cytotoxic activity of proflavine diureas: synthesis, antitumor, evaluation and DNA binding properties of 1',1''-(acridin-3,6-diyl)-3',3''-dialkyldiureas” (Bioorg Med Chem, 2008).
Calls of active or inactive are those of the source. The calls are words filed in the database; no cut-off is given here.

Experiments:
HeLa [1] = experiment: Cell cycle arrest in human HeLa cells assessed as accumulation at G0/G1 phase at 5.50 uM after 24 hrs; assay type: functional
In short: (§1)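 Cells seeded at 8 · 10^5 per 60 mm dish, allowed to settle 24 h (37 °C, 5% CO2), then exposed to the drug for 24 or 48 h. Adherent plus floating cells (5 · 10^5) were fixed in cold 70% ethanol at −20 °C overnight, treated with RNase A (100 µg/mL) and stained with propidium iodide (20 µg/mL) in Vindelov's solution for 30 min at RT. Flow cytometry used 488 nm excitation, FL-2 at 585 ± 21 nm, and histograms were modelled for G0/G1, S and G2/M fractions.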

HeLa [2] = experiment: Antiproliferative activity against human HeLa cells assessed as increase of floating cells in total cell population at 5.50 uM after 48 hrs; assay type: functional
In short: (§2)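 Cells seeded (8 · 10^5 per 60 mm dish), allowed to settle 24 h at 37 °C, 5% CO2, then treated with a single concentration for 24 or 48 h. Adherent and floating cells counted by Coulter counter. Total cell number given as % of untreated control; floating cells as % of total cell number.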

HCT-116 [3] = experiment: Induction of DNA fragmentation in human HCT116 cells after 24 hrs; assay type: functional, cell-based
In short: (§3)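 HCT-116 cells were treated for 24 or 48 h. Adherent and floating cells (5 × 10^5) were pooled, fixed in cold 70% ethanol and held overnight at −20 °C. Samples were treated with RNase A (100 µg/mL) and stained with propidium iodide (20 µg/mL) in Vindelov's solution for 30 min at RT. Flow cytometry used 488 nm excitation with emission at 585 nm. Subdiploid (subG0/G1) particles were scored on a logarithmic scale, with debris gated out on FSC × SSC.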

HeLa [4] = experiment: Cell cycle arrest in human HeLa cells assessed as accumulation at S phase at 5.50 uM after 24 hrs; assay type: functional; in short: as §1
HCT-116 [5] = experiment: Cell cycle arrest in human HCT116 cells assessed as accumulation at S phase at 77 uM after 24 hrs; assay type: functional; in short: as §1
DNA [6] = experiment: Binding affinity to calf thymus DNA at 50 uM by circular dichroism spectrophotometric titration; assay type: nucleic-acid assay; conditions: Bos taurus
HeLa [7] = experiment: Cytotoxicity against human HeLa cells after 48 hrs by MTT assay; assay type: functional, cell-based
HeLa [8] = experiment: Antiproliferative activity against human HeLa cells assessed as increase of floating cells in total cell population at 5.50 uM after 24 hrs; assay type: functional; in short: as §2
HCT-116 [9] = experiment: Cell cycle arrest in human HCT116 cells assessed as accumulation at G2/M phase at 77 uM after 24 hrs; assay type: functional; in short: as §1
HCT-116 [10] = experiment: Induction of DNA fragmentation in human HCT116 cells after 48 hrs; assay type: functional, cell-based; in short: as §3
HCT-116 [11] = experiment: Antiproliferative activity against human HCT116 cells assessed as decrease in total cell population at 77 uM after 48 hrs; assay type: functional; parameters: scale not given: the % may be the effect or the level left; in short: as §2
HCT-116 [12] = experiment: Cell cycle arrest in human HCT116 cells assessed as accumulation at G0/G1 phase at 77 uM after 48 hrs; assay type: functional; in short: as §1
HCT-116 [13] = experiment: Cell cycle arrest in human HCT116 cells assessed as accumulation at G0/G1 phase at 77 uM after 24 hrs; assay type: functional
In short: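 Adherent plus floating cells (5 · 10^5) collected 24 or 48 h after treatment, fixed in cold 70% ethanol at −20 °C overnight, washed in PBS. RNase A (100 µg/mL) and propidium iodide (20 µg/mL) in Vindelov's solution, 30 min at RT. Flow cytometry with 488 nm excitation, emission 585 ± 21 nm; % cells per cycle phase from DNA content histograms.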

HeLa [14] = experiment: Cytotoxicity against human HeLa cells after 72 hrs by MTT assay; assay type: functional, cell-based
HCT-116 [15] = experiment: Antiproliferative activity against human HCT116 cells assessed as increase of floating cells in total cell population at 77 uM after 48 hrs; assay type: functional; in short: as §2
HeLa [16] = experiment: Cell cycle arrest in human HeLa cells assessed as accumulation at G2/M phase at 5.50 uM after 24 hrs; assay type: functional; in short: as §1
HeLa [17] = experiment: Induction of apoptosis in human HeLa cells at 5.50 uM after 48 hrs; assay type: functional
In short: (§4)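 After 24 or 48 h of drug exposure, all cells were collected, combining trypsinised adherent cells with floating cells from the medium. Cells (1 × 10^6) were fixed in cold 70% ethanol overnight at −20 °C and stained with DAPI (10 µg/mL) for 30 min in the dark at RT. Under fluorescence microscopy, 300 cells per sample were scored, with condensed or fragmented nuclei counted as apoptotic.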

HCT-116 [18] = experiment: Cytotoxicity against human HCT116 cells after 72 hrs by MTT assay; assay type: functional, cell-based; conditions: Homo sapiens, HCT-116, 72 h
HeLa [19] = experiment: Cell cycle arrest in human HeLa cells assessed as accumulation at G2/M phase at 5.50 uM after 48 hrs; assay type: functional; in short: as §1
HCT-116 [20] = experiment: Induction of apoptosis in human HCT116 cells at 77 uM after 48 hrs; assay type: functional; in short: as §4
HeLa [21] = experiment: Antiproliferative activity against human HeLa cells assessed as decrease in total cell population at 5.50 uM after 24 hrs; assay type: functional; parameters: scale not given: the % may be the effect or the level left; in short: as §2
HCT-116 [22] = experiment: Cytotoxicity against human HCT116 cells after 48 hrs by MTT assay; assay type: functional, cell-based; conditions: HCT-116, 48 h
HeLa [23] = experiment: Cell cycle arrest in human HeLa cells assessed as accumulation at S phase at 5.50 uM after 48 hrs; assay type: functional; in short: as §1
HCT-116 [24] = experiment: Cell cycle arrest in human HCT116 cells assessed as accumulation at S phase at 77 uM after 48 hrs; assay type: functional; in short: as §1
HCT-116 [25] = experiment: Cell cycle arrest in human HCT116 cells assessed as accumulation at G2/M phase at 77 uM after 48 hrs; assay type: functional; in short: as §1
HCT-116 [26] = experiment: Antiproliferative activity against human HCT116 cells assessed as increase of floating cells in total cell population at 77 uM after 24 hrs; assay type: functional; in short: as §2
HeLa [27] = experiment: Cell cycle arrest in human HeLa cells assessed as accumulation at G0/G1 phase at 5.50 uM after 48 hrs; assay type: functional; in short: as §1
HCT-116 [28] = experiment: Antiproliferative activity against human HCT116 cells assessed as decrease in total cell population at 77 uM after 24 hrs; assay type: functional; parameters: scale not given: the % may be the effect or the level left; in short: as §2
DNA [29] = experiment: Binding affinity to calf thymus DNA at 4 uM by fluorescence spectrophotometric titration; assay type: nucleic-acid assay; conditions: Bos taurus
In short: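 ctDNA sonicated in TE buffer, concentration taken from A260 and given in base pairs. Compound (4 µM) in 0.01 M Tris, pH 7.4, 25 °C titrated with ctDNA (0–55 µM bp) until spectra stopped changing. Excitation 424 nm, slit widths 10 nm; binding constant derived from the change in emission.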

HCT-116 [30] = experiment: Induction of apoptosis in human HCT116 cells at 77 uM after 24 hrs; assay type: functional; in short: as §4
HeLa [31] = experiment: Antiproliferative activity against human HeLa cells assessed as decrease in total cell population at 5.50 uM after 48 hrs; assay type: functional; parameters: scale not given: the % may be the effect or the level left; in short: as §2

`CCCCNC(=O)Nc1ccc2cc3ccc(NC(=O)NCCCC)cc3nc2c1.Cl` was tested, and the Activity (HeLa [1]) was 61.17%, the Activity (HeLa [2]) was 3.93% and the Activity (HCT-116 [3]) was “Active”. For the same compound, the Activity (HeLa [4]) was 24.95%, the Activity (HCT-116 [5]) was 22.52% and the Activity (DNA [6]) was “Active”. For the same compound, the IC50 (HeLa [7]) was 5.41 µM, the Activity (HeLa [8]) was 4.03% and the Activity (HCT-116 [9]) was 37.51%. The Activity (HCT-116 [10]) was “Active”, the Activity (HCT-116 [11]) was 27.58% and the Activity (HCT-116 [12]) was 43.91%. The Activity (HCT-116 [13]) was 39.97%, the IC50 (HeLa [14]) was 11.5 µM and the Activity (HCT-116 [15]) was 33.41%. For the same compound, the Activity (HeLa [16]) was 13.88%, the Activity (HeLa [17]) was 0.44% and the IC50 (HCT-116 [18]) was 43.9 µM. The Activity (HeLa [19]) was 9.6%, the Activity (HCT-116 [20]) was 3.89% and the Activity (HeLa [21]) was 92.75%. It also gave an IC50 (HCT-116 [22]) of 77 µM, an Activity (HeLa [23]) of 15.5% and an Activity (HCT-116 [24]) of 27.24%. For the same compound, the Activity (HCT-116 [25]) was 28.85%, the Activity (HCT-116 [26]) was 51.08% and the Activity (HeLa [27]) was 74.91%. For the same compound, the Activity (HCT-116 [28]) was 47.4%, the K (DNA [29]) was 2.4 ×10⁵ /M and the Activity (HCT-116 [30]) was 9.67%. The Activity (HeLa [31]) was 96.5%.
